Test results reported in ChEMBL document CHEMBL4138140, “Discovery of Mechanism-Based Inactivators for Human Pancreatic Carboxypeptidase A from a Focused Synthetic Library” (ACS Med Chem Lett, 2017).

Columns and labels:
Carboxypeptidase A1 [1] = biological target: T1, Carboxypeptidase A1 (Bos taurus, UniProt P00730); experiment: Inhibition of bovine carboxypeptidase A using N-(4-methoxyphenylazoformyl)-Phe-OH as substrate preincubated for 3 hrs followed by susbtrate addition measured for 15 mins at 30 secs interval
T1 sequence (P00730 whole entry): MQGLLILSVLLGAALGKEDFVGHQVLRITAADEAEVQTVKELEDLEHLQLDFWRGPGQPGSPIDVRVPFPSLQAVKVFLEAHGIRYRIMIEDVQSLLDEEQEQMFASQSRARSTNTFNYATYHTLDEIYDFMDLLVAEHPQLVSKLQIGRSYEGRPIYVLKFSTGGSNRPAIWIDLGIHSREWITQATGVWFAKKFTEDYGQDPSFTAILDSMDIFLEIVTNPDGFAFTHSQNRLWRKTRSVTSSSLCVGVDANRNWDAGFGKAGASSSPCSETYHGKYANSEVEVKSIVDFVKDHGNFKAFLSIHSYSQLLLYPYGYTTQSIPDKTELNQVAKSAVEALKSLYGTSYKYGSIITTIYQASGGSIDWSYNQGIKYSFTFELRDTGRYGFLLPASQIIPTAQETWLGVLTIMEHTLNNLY
Summary of the method: (§1)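 Compound was pre-incubated with enzyme before the activity assay, either briefly (2 min) or long (3 h), to test for time-dependent inhibition.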

Carboxypeptidase A1 [2] = biological target: T1, Carboxypeptidase A1; experiment: Inhibition of bovine carboxypeptidase A using N-(4-methoxyphenylazoformyl)-Phe-OH as substrate preincubated for 2 mins followed by susbtrate addition measured for 15 mins at 30 secs interval; summary of the method: as §1
Carboxypeptidase A1 [3] = biological target: T2, Carboxypeptidase A1 (Homo sapiens, UniProt P15085); experiment: (§2) Irreversible inhibition of recombinant human carboxypeptidase A1 expressed in Pichia pastoris using N-(4-methoxyphenylazoformyl)-Phe-OH as substrate measured for 600 secs by double reciprocal plot analysis; conditions: read-out: Ki(app)
T2 sequence (P15085 whole entry): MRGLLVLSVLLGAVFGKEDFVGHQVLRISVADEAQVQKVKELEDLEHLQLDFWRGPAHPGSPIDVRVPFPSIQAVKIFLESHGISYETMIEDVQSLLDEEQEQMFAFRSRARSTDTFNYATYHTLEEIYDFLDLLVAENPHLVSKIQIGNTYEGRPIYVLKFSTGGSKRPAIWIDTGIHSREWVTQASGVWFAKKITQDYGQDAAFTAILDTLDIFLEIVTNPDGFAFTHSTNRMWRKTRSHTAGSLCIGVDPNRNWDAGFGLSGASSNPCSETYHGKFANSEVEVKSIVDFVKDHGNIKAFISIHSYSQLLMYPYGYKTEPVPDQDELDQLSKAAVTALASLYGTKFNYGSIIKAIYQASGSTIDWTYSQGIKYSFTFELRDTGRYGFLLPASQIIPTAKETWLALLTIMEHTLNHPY

[4] = biological target: T3, Carboxypeptidase A1 (Homo sapiens) (UniProt P15085); experiment: as §2
T3 sequence (whole entry): T2 sequence (P15085 whole entry)

SMILES | IC50 (Carboxypeptidase A1 [1]) | IC50 (Carboxypeptidase A1 [2]) | Ki (Carboxypeptidase A1 [3]) | Kinact [4]
CCC[C@H](C(=O)O)[C@@H]1CO1 (racemic) | 1.13 µM | 115 µM | – | –
CC(C)C[C@H](C(=O)O)[C@H]1CS1 (racemic) | 31.9 µM | – | – | –
O=C(O)[C@@H](CC1CCC1)[C@@H]1CO1 (racemic) | 1.13 µM | 57.9 µM | – | –
CC(C)C[C@H](C(=O)O)[C@H]1CO1 (racemic) | 0.57 µM | – | – | –
O=C(O)[C@@H](Cc1ccc(I)cc1)[C@@H]1CO1 (racemic) | 1.04 µM | 48.3 µM | 413 µM | 0.6 min⁻¹
O=C(O)[C@@H](CCc1ccccc1)[C@@H]1CS1 (racemic) | 16.4 µM | – | – | –
O=C(O)[C@@H](CC1CC1)[C@H]1CS1 (racemic) | 1.8 µM | 174 µM | – | –
CC(C)C[C@H](C(=O)O)[C@@H]1CS1 (racemic) | 0.26 µM | 14 µM | 56 µM | 0.52 min⁻¹
O=C(O)[C@@H](Cc1ccc(F)cc1)[C@@H]1CO1 (racemic) | 0.51 µM | 21.9 µM | 238 µM | 0.71 min⁻¹
O=C(O)[C@@H](CC1CCC1)[C@H]1CS1 (racemic) | 0.97 µM | 60 µM | – | –
CCC[C@H](C(=O)O)[C@@H]1CS1 (racemic) | 0.6 µM | 31.9 µM | 294 µM | 0.82 min⁻¹
O=C(O)[C@@H](Cc1ccc(I)cc1)[C@H]1CS1 (racemic) | 0.96 µM | 46.3 µM | 289 µM | 0.69 min⁻¹
CC(C)C[C@H](C(=O)O)[C@@H]1CO1 (racemic) | 33.1 µM | – | – | –
O=C(O)[C@@H](CCc1ccccc1)[C@@H]1CO1 (racemic) | 8.25 µM | – | – | –
O=C(O)[C@@H](Cc1ccc(F)cc1)[C@H]1CS1 (racemic) | 0.47 µM | 18.7 µM | 60.4 µM | 0.47 min⁻¹
O=C(O)[C@@H](CC1CC1)[C@@H]1CO1 (racemic) | 11.2 µM | 276 µM | – | –
